Data taken from ChEMBL document CHEMBL1629555, “Antimalarial activity of phenylthiazolyl-bearing hydroxamate-based histone deacetylase inhibitors” (Antimicrob Agents Chemother, 2008).
Converted amounts (≈) assume the structure as drawn. The source made the active and inactive calls. The rule behind the calls is not given here.

How the values were obtained:
Plasmodium falciparum [1] = experiment: Antimalarial activity against drug-resistant Plasmodium falciparum TM90C2A; assay type: functional, organism-based
Plasmodium falciparum [2] = experiment: Antimalarial activity against drug-resistant Plasmodium falciparum TM91C235; assay type: functional, organism-based
Plasmodium falciparum [3] = experiment: Antimalarial activity against drug-resistant Plasmodium falciparum D6 infected in Aotus lemurinus lemurinus monkey; assay type: functional, organism-based
Plasmodium falciparum [4] = experiment: Antimalarial activity against drug-resistant Plasmodium falciparum W2; assay type: functional, organism-based
[5] = Cytotoxicity against african green monkey Vero cells by MTT assay; assay type: cell-based; settings: chlorocebus sabaeus, read-out: LC50 (the source's name)
Plasmodium falciparum [6] = experiment: Antimalarial activity against Plasmodium falciparum infected in mouse RAW264.7 cells; assay type: functional, organism-based
[7] = Cytotoxicity against mouse RAW264.7 cells by MTT assay; assay type: cell-based; settings: read-out: LD50 (the source's name)
How it was run: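 LC50 in RAW macrophages was determined by MTT assay, given as the mean of 2–4 experiments with range. Selectivity index = RAW LC50 / lowest P. falciparum IC50.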

[8] = Selectivity index, ratio of LC50 for mouse RAW264.7 cells to IC50 for Plasmodium falciparum; settings: RAW264.7 cells
Mus musculus [9] = experiment: AUC in ICR mouse at 50 mg/kg/day, sc assessed as metabolite W308393 level by LC/MS analysis; assay type: ADME, organism-based, Plasma; design: route subcutaneous; settings: in vivo
How it was run: (§1)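 Male ICR mice, 8 weeks old, got one 50 mg/kg dose either orally or subcutaneously, with three groups of six mice per route. One mouse per group was killed at 15, 30 and 60 min and at 3, 6 and 24 h. Plasma was deproteinized with 2 volumes of acetonitrile and analysed by LC-MS/MS on a C18 column against 0–500 ng/ml standards, with parent and acid metabolite measured in the same sample. Each six-mouse group was treated as one "animal" and fitted to a two-compartment model. AUC was taken by the linear trapezoidal rule extrapolated to infinity, and Cmax and Tmax were read per "animal".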

Mus musculus [10] = experiment: AUC in ICR mouse at 50 mg/kg/day, po assessed as metabolite W308393 level by LC/MS analysis; assay type: ADME, organism-based, Plasma; design: route oral; settings: in vivo; how it was run: as §1
Plasmodium falciparum [11] = experiment: Antimalarial activity against Plasmodium falciparum at 1 nM after 48 hrs; assay type: functional, organism-based
How it was run: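 P. falciparum-infected erythrocytes were exposed to 1 nM for 3.5 h, then washed and returned to culture. Growth was scored 48 h later relative to matched untreated controls.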

[12] = target: T1, Histone deacetylase (Plasmodium falciparum 3D7) (UniProt Q7K6A1); experiment: Inhibition of Plasmodium falciparum 3D7 histone deacetylase infected in human erythrocytes assessed as alteration of histone H3 acetylation at 1.8 to 1000 nM after 3.5 hrs by SDS-PAGE; assay type: cell-based
T1 sequence (whole entry): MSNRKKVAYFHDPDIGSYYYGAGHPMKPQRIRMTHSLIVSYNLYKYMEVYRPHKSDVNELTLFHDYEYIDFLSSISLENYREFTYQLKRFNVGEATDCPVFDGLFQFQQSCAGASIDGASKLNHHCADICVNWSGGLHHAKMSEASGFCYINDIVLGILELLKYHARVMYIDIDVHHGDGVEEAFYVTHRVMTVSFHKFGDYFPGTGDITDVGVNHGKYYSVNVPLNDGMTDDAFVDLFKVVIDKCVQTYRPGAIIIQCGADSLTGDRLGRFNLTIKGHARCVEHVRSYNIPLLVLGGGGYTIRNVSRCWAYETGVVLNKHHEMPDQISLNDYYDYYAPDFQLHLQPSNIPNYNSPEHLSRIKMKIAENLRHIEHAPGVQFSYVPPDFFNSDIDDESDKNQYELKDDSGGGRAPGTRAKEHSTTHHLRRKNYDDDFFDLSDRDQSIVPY
How it was run: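 About 3 × 10^9 late-trophozoite 3D7-infected erythrocytes were incubated with compound or DMSO vehicle for 3.5 h at 37°C, with an untreated sample taken at the start. Histones (about 6 × 10^8 parasites per lane) were run on SDS–15% PAGE, with silver stain as the loading check. Western blots were probed with anti-(tetra)acetyl-H4 and anti-(di)acetyl-H3 antisera (1:2,000) and read by ECL.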

Plasmodium falciparum [13] = experiment: Antimalarial activity against Plasmodium falciparum infected mouse assessed as reduction in parasitemia at 50 mg/kg, ip; assay type: functional, organism-based; design: dose 50 mg/kg
Plasmodium falciparum [14] = experiment: Antimicrobial activity against Plasmodium falciparum; assay type: functional
How it was run: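 Labeled-hypoxanthine growth inhibition assay against strains W2, D6, TM91C235 and TM90C2A, reporting IC50. Values are single determinations, or the mean of duplicates for some compounds against D6, W2 and C235. Mefloquine and chloroquine served as assay-validity controls.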

[15] = target: T1, Histone deacetylase (Plasmodium falciparum 3D7); experiment: Inhibition of Plasmodium falciparum 3D7 histone deacetylase infected in human erythrocytes assessed as alteration of histone H3 acetylation at 100 nM after 3.5 hrs by SDS-PAGE; assay type: cell-based
How it was run: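 About 3 × 10^9 erythrocytes infected with late-trophozoite P. falciparum 3D7 were exposed to compound or to DMSO vehicle for 3.5 h at 37°C, and an untreated sample was taken at the start. Histones were extracted, about 6 × 10^8 parasites were loaded per lane on SDS–15% PAGE, and loading was checked by silver stain. Western blots were probed with anti-tetraacetyl-H4 and anti-diacetyl-H3 antisera and detected by ECL.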

In the case of Nc1cccc(-c2cc(C(=O)NCCCCCCC(=O)NO)no2)c1, the IC50 (Plasmodium falciparum [1]) is reported as 28 nM, the IC50 (Plasmodium falciparum [2]) is reported as 42.2 nM and the IC50 (Plasmodium falciparum [3]) is reported as 33.2 nM. It also gave an IC50 (Plasmodium falciparum [4]) of 69.8 nM.

O=C(CCCCCCC(=O)Nc1nc(-c2ccccc2)cs1)NO showed an IC50 (Plasmodium falciparum [1]) of 8.8 nM, an IC50 (Plasmodium falciparum [2]) of 16.7 nM and an IC50 (Plasmodium falciparum [3]) of 11.8 nM. It also gave an IC50 (Plasmodium falciparum [4]) of 13.4 nM.

CN(CCO)c1ccc(-c2csc(NC(=O)CCCCCCC(=O)NO)n2)cc1N gave a CC50 [5] of 950 nM, an IC50 (Plasmodium falciparum [6]) of 0.81 nM and an IC50 (Plasmodium falciparum [1]) of 0.9 nM. The CC50 [7] was 540 nM, the IC50 (Plasmodium falciparum [2]) was 1 nM and the selectivity ratio [8] was 670. It also gave an IC50 (Plasmodium falciparum [3]) of 0.8 nM and an IC50 (Plasmodium falciparum [4]) of 1 nM.

Compound CN(C)c1cccc(-c2csc(NC(=O)CCCCCCC(=O)NO)n2)c1 has an IC50 (Plasmodium falciparum [1]) of 18.5 nM, an IC50 (Plasmodium falciparum [2]) of 60.8 nM and an IC50 (Plasmodium falciparum [3]) of 30.5 nM. The IC50 (Plasmodium falciparum [4]) was 35.7 nM.

In the case of O=C(CCCCCCC(=O)Nc1nc(-c2cccc(O)c2)cs1)NO, the IC50 (Plasmodium falciparum [1]) is reported as 1.6 nM, the IC50 (Plasmodium falciparum [2]) is reported as 1.7 nM and the IC50 (Plasmodium falciparum [3]) is reported as 2.7 nM. For the same compound, the IC50 (Plasmodium falciparum [4]) was 2.7 nM.

In the case of Nc1cccc(-c2csc(NC(=O)CCCCCCC(=O)O)n2)c1, the AUC (Mus musculus [9]) is reported as 400 ng·h/mL, the IC50 (Plasmodium falciparum [1]) is reported as 1400 nM and the IC50 (Plasmodium falciparum [2]) is reported as > 1400 nM. The IC50 (Plasmodium falciparum [3]) was > 1400 nM, the IC50 (Plasmodium falciparum [4]) was > 1400 nM and the AUC (Mus musculus [10]) was 478 ng·h/mL.

With C[C@@H]1CC[C@H]2[C@@H](C)C(=O)O[C@@H]3O[C@@]4(C)CC[C@@H]1[C@]32OO4 the Activity (Plasmodium falciparum [11]) was “Active” and the inhibition [12] was “inactive”.

O=C(CCCCCCC(=O)Nc1nc(-c2cccc(F)c2)cs1)NO gave an IC50 (Plasmodium falciparum [1]) of 7.7 nM, an IC50 (Plasmodium falciparum [2]) of 15.8 nM and an IC50 (Plasmodium falciparum [3]) of 11.8 nM. The IC50 (Plasmodium falciparum [4]) was 14.2 nM.

Compound Nc1cccc(-c2csc(C(=O)NCCCCCCC(=O)NO)n2)c1 has an IC50 (Plasmodium falciparum [1]) of 60.7 nM, an IC50 (Plasmodium falciparum [2]) of 170 nM and an IC50 (Plasmodium falciparum [3]) of 42.4 nM. It also gave an IC50 (Plasmodium falciparum [4]) of 39.5 nM.

For O=C(CCCCCCC(=O)Nc1ccccc1)NO [VORINOSTAT], the CC50 [5] was 950 nM and the CC50 [7] was 2200 nM.

In the case of COc1cccc(-c2csc(NC(=O)CCCCCCC(=O)NO)n2)c1, the IC50 (Plasmodium falciparum [1]) is reported as 10.3 nM, the IC50 (Plasmodium falciparum [2]) is reported as 6.2 nM and the IC50 (Plasmodium falciparum [3]) is reported as 14.9 nM. For the same compound, the IC50 (Plasmodium falciparum [4]) was 11.3 nM.

Work on [N-]=[N+]=Nc1cccc(-c2csc(NC(=O)CCCCCCC(=O)NO)n2)c1 yielded an IC50 (Plasmodium falciparum [1]) of 8.8 nM, an IC50 (Plasmodium falciparum [2]) of 19.3 nM and an IC50 (Plasmodium falciparum [3]) of 9.7 nM. It also gave an IC50 (Plasmodium falciparum [4]) of 17.8 nM.

Work on Cc1cccc(-c2csc(NC(=O)CCCCCCC(=O)NO)n2)c1 yielded an IC50 (Plasmodium falciparum [1]) of 6 nM, an IC50 (Plasmodium falciparum [2]) of 3.6 nM and an IC50 (Plasmodium falciparum [3]) of 3.9 nM. For the same compound, the IC50 (Plasmodium falciparum [4]) was 7.5 nM.

Nc1ccccc1-c1csc(NC(=O)CCCCCCC(=O)NO)n1 showed an IC50 (Plasmodium falciparum [1]) of 30.3 nM, an IC50 (Plasmodium falciparum [2]) of 41.9 nM and an IC50 (Plasmodium falciparum [3]) of 34.2 nM. It also gave an IC50 (Plasmodium falciparum [4]) of 38.7 nM.

COc1ccc(-c2csc(NC(=O)CCCCCCC(=O)NO)n2)cc1N showed a CC50 [5] of 950 nM, an IC50 (Plasmodium falciparum [6]) of 0.9 nM and an IC50 (Plasmodium falciparum [1]) of 1 nM. The CC50 [7] was 3200 nM, the IC50 (Plasmodium falciparum [2]) was 1 nM and the selectivity ratio [8] was 3560. The IC50 (Plasmodium falciparum [3]) was 0.9 nM and the IC50 (Plasmodium falciparum [4]) was 1.2 nM.

For Cc1sc(NC(=O)CCCCCCC(=O)NO)nc1-c1cccc(N)c1, the IC50 (Plasmodium falciparum [1]) was 4 nM, the IC50 (Plasmodium falciparum [2]) was 6.1 nM and the IC50 (Plasmodium falciparum [3]) was 8 nM. The IC50 (Plasmodium falciparum [4]) was 7.2 nM.

In the case of Nc1cccc(-c2csc(NC(=O)CCCCc3cc(C(=O)NO)no3)n2)c1, the IC50 (Plasmodium falciparum [1]) is reported as 79.7 nM, the IC50 (Plasmodium falciparum [2]) is reported as 150 nM and the IC50 (Plasmodium falciparum [3]) is reported as 58.5 nM. The IC50 (Plasmodium falciparum [4]) was 72.1 nM.

With O=C(CCCCCCC(=O)Nc1nc(-c2ccc3ccccc3c2)cs1)NO the IC50 (Plasmodium falciparum [1]) was 5.9 nM, the IC50 (Plasmodium falciparum [2]) was 3.1 nM and the IC50 (Plasmodium falciparum [3]) was 3.3 nM. The IC50 (Plasmodium falciparum [4]) was 6.4 nM.

Nc1cc(-c2csc(NC(=O)CCCCCCC(=O)NO)n2)ccc1Cl gave an IC50 (Plasmodium falciparum [1]) of 1.6 nM, an IC50 (Plasmodium falciparum [2]) of 1.4 nM and an IC50 (Plasmodium falciparum [3]) of 1.7 nM. For the same compound, the IC50 (Plasmodium falciparum [4]) was 1.7 nM.

In the case of CCC(=O)CCCCC[C@@H]1NC(=O)[C@H]2CCCCN2C(=O)[C@H]([C@@H](C)CC)NC(=O)[C@H](Cc2cn(OC)c3ccccc23)NC1=O [APICIDIN], the Activity (Plasmodium falciparum [13]) is reported as “Active” and the MIC (Plasmodium falciparum [14]) is reported as 0.125 µg/mL (≈ 0.2 µM).

For O=C(CCCCCCC(=O)Nc1nc(-c2ccsc2)cs1)NO, the IC50 (Plasmodium falciparum [1]) was 7.4 nM, the IC50 (Plasmodium falciparum [2]) was 6.5 nM and the IC50 (Plasmodium falciparum [3]) was 7.5 nM. It also gave an IC50 (Plasmodium falciparum [4]) of 17 nM.

For CC(/C=C/C(=O)NO)=C\[C@@H](C)C(=O)c1ccc(N(C)C)cc1, the inhibition [15] was “Active”.

With Nc1cc(-c2csc(NC(=O)CCCCCCC(=O)NO)n2)ccc1F the IC50 (Plasmodium falciparum [1]) was 3.8 nM, the IC50 (Plasmodium falciparum [2]) was 2.4 nM and the IC50 (Plasmodium falciparum [3]) was 5.1 nM. The IC50 (Plasmodium falciparum [4]) was 5 nM.

In the case of Nc1ccc(-c2csc(NC(=O)CCCCCCC(=O)NO)n2)cc1, the IC50 (Plasmodium falciparum [1]) is reported as 9.9 nM, the IC50 (Plasmodium falciparum [2]) is reported as 19.6 nM and the IC50 (Plasmodium falciparum [3]) is reported as 9.8 nM. It also gave an IC50 (Plasmodium falciparum [4]) of 9.4 nM.

Nc1cccc(-c2csc(NC(=O)CCCCCC(=O)NO)n2)c1 showed an IC50 (Plasmodium falciparum [1]) of 34.4 nM, an IC50 (Plasmodium falciparum [2]) of 94.3 nM and an IC50 (Plasmodium falciparum [3]) of 12.7 nM. For the same compound, the IC50 (Plasmodium falciparum [4]) was 15.8 nM.
